Test results reported in ChEMBL document CHEMBL1122273, “5-sulfamoylorthanilic acids, a sulfonamide series with salidiuretic activity” (J Med Chem, 1983).

Columns and labels:
Rattus norvegicus [1] = species: Rattus norvegicus; assay: Diuretic activity in the rats, determined by a modified Lipschitz test; type: functional, Urine
Method in brief: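 Modified Lipschitz test: rats deprived of water 24 h, grouped in threes of similar weight in diuresis funnels. Oral dose of 50 mg/kg, suspended in 2% starch solution, by stomach tube.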

Rattus norvegicus [2] = species: Rattus norvegicus; assay: Saluretic activity in the rat measured as concentration of chloride in urine; type: functional
Method in brief: (§1)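 Rats deprived of food 24 h, water ad libitum, dosed 50 mg/kg by stomach tube as suspension in 2% starch, no extra water load. Groups of three in diuresis funnels; urine over first 5 h collected. Na⁺ and K⁺ by flame photometry, Cl⁻ argentometrically; expressed as mequiv/kg.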

Rattus norvegicus [3] = species: Rattus norvegicus; assay: Saluretic activity in the rat measured as concentration of K+ in urine; type: functional; method in brief: as §1
Rattus norvegicus [4] = species: Rattus norvegicus; assay: Saluretic activity in the rat measured as concentration of Na+ in urine; type: functional; method in brief: as §1

Structure (SMILES)	Diuretic activity (Rattus norvegicus [1]) [mL/kg]	Saluretic activity (Rattus norvegicus [2]) [m equiv 5hr-1 kg-1]	Saluretic activity (Rattus norvegicus [3]) [m equiv 5hr-1 kg-1]	Saluretic activity (Rattus norvegicus [4]) [m equiv 5hr-1 kg-1]
NS(=O)(=O)c1cc(S(=O)(=O)[O-])c(N(Cc2ccccc2)Cc2ccccc2)cc1Cl.[Na+]	0.7	0.9	0.8	0.3
Cc1ccccc1Nc1cc(NCc2ccco2)c(S(=O)(=O)[O-])cc1S(N)(=O)=O.[Na+]	0.6	0.6	1	0.7
NS(=O)(=O)c1cc(S(=O)(=O)[O-])c(NCc2ccco2)cc1Oc1ccc(Cl)cc1.[K+]	2.2	6.4	2	5.1
NS(=O)(=O)c1cc(S(=O)(=O)[O-])c(NCc2ccco2)cc1Oc1ccccc1.[K+]	1.8	7.1	1.5	5
Cc1cccc(Nc2cc(NCc3ccco3)c(S(=O)(=O)[O-])cc2S(N)(=O)=O)c1.[Na+]	0.8	0.9	1.5	0.6
CCCS(=O)(=O)c1cc(NCc2ccco2)c(S(=O)(=O)[O-])cc1S(N)(=O)=O.[Na+]	2.9	2.4	1.3	1.8
CN(c1ccccc1)c1cc(NCc2ccco2)c(S(=O)(=O)O)cc1S(N)(=O)=O.N	4.8	8.3	2.1	6.8
NCc1ccco1.NS(=O)(=O)c1cc(S(=O)(=O)O)c(NCc2ccco2)cc1Cl	3.2	7.2	2.3	6.3
CN(c1ccccc1)c1cc(NCc2ccco2)c(S(=O)(=O)[O-])cc1S(=O)(=O)N(C)C.[K+]	1.6	1.5	1.2	1
CN(C)S(=O)(=O)c1cc(S(=O)(=O)[O-])c(NCc2ccco2)cc1Oc1ccccc1.[K+]	1.2	0.7	1.1	0.3
COc1ccccc1CNc1cc(Cl)c(S(N)(=O)=O)cc1S(=O)(=O)[O-].[Na+]	0.2	0.1	0.3	0.1
NS(=O)(=O)c1cc(S(=O)(=O)[O-])c(NCc2ccco2)cc1S(=O)(=O)Cc1ccccc1.[K+]	1	0.7	0.6	0.8
CC(C)(C)S(=O)(=O)c1cc(NCc2ccco2)c(S(=O)(=O)[O-])cc1S(N)(=O)=O.[K+]	2.5	4.3	1.8	3.3
CNS(=O)(=O)c1cc(S(=O)(=O)[O-])c(NCc2ccco2)cc1Oc1ccccc1.[K+]	1.6	1	0.8	0.8
NS(=O)(=O)c1cc(S(=O)(=O)[O-])c(NCc2ccco2)cc1S(=O)(=O)CC1CCCCC1.[Na+]	4.6	10.7	2.7	8.8
NS(=O)(=O)c1cc(S(=O)(=O)[O-])c(Oc2ccccc2)cc1NCc1ccco1.[K+]	0.8	0.8	1	0.8
NC(CO)(CO)CO.NS(=O)(=O)c1cc(S(=O)(=O)O)c(NCc2ccco2)cc1Oc1ccccc1	4.1	7.8	2.2	5.8
NS(=O)(=O)c1cc(S(=O)(=O)[O-])c(NCc2ccco2)cc1Nc1ccc(Cl)cc1.[Na+]	0.4	0.5	0.4	0.4

Structure (SMILES)	Diuretic activity (Rattus norvegicus [1]) [mL/kg]	Saluretic activity (Rattus norvegicus [2]) [m equiv 5hr-1 kg-1]	Saluretic activity (Rattus norvegicus [3]) [m equiv 5hr-1 kg-1]	Saluretic activity (Rattus norvegicus [4]) [m equiv 5hr-1 kg-1]
CN(c1ccc(Cl)cc1)c1cc(NCc2ccco2)c(S(=O)(=O)[O-])cc1S(N)(=O)=O.[Na+]	1.2	0.7	1.1	0.7
Cc1ccc(Oc2cc(NCc3ccco3)c(S(=O)(=O)[O-])cc2S(N)(=O)=O)cc1C.[K+]	1.3	3.7	1.4	2.2
NS(=O)(=O)c1cc(S(=O)(=O)[O-])c(Cl)cc1NCc1ccco1.[Na+]	0.5	1	0.9	0.5
NS(=O)(=O)c1cc(S(=O)(=O)[O-])c(NCc2ccco2)cc1S(=O)(=O)C1CCCCCC1.[Na+]	4	9.9	2.8	8.9
Cc1ccc(N(C)c2cc(NCc3ccco3)c(S(=O)(=O)[O-])cc2S(N)(=O)=O)cc1.[Na+]	1.2	2.3	1.9	1.6
CCC(C)S(=O)(=O)c1cc(NCc2ccco2)c(S(=O)(=O)[O-])cc1S(N)(=O)=O.[Na+] (stereo not given)	4.5	8.5	1.9	6.7
CNS(=O)(=O)c1cc(S(=O)(=O)[O-])c(NCc2ccco2)cc1N(C)c1ccccc1.[K+]	1.3	1.8	1.4	1.2
NS(=O)(=O)c1cc(S(=O)(=O)[O-])c(NCC2CCCO2)cc1Cl.[Na+] (stereo not given)	0.4	0.5	0.4	0.4
N.NS(=O)(=O)c1cc(S(=O)(=O)O)c(NCc2ccco2)cc1Oc1ccccc1	4.2	8.7	2.4	6.6
NS(=O)(=O)c1cc(S(=O)(=O)[O-])c(NCc2ccco2)cc1NCc1ccccc1.[K+]	1	1.2	0.6	0.8
Cc1cccc(Oc2cc(NCc3ccco3)c(S(=O)(=O)[O-])cc2S(N)(=O)=O)c1.[K+]	4.4	7.9	2.2	6.7
CCCCCCS(=O)(=O)c1cc(NCc2ccco2)c(S(=O)(=O)[O-])cc1S(N)(=O)=O.[Na+]	0.7	1.2	1.9	1.1
CN(c1ccccc1)c1cc(NCc2ccco2)c(S(=O)(=O)O)cc1S(N)(=O)=O.NC(N)=NC(=O)c1nc(Cl)c(N)nc1N	3.3	2.3	0.4	3.5
CN(Cc1ccco1)c1cc(Cl)c(S(N)(=O)=O)cc1S(=O)(=O)[O-].[Na+]	0.8	0.8	0.5	0.8
CN(c1cc(NCc2ccco2)c(S(=O)(=O)[O-])cc1S(N)(=O)=O)C1CCCCC1.[K+]	0.8	0.6	1	0.4
CCN(c1ccccc1)c1cc(NCc2ccco2)c(S(=O)(=O)[O-])cc1S(N)(=O)=O.[Na+]	0.8	0.3	1	0.4
NS(=O)(=O)c1cc(S(=O)(=O)[O-])c(NCc2ccncc2)cc1Cl.[Na+]	0.2	0.1	0.4	0.1
